Laboratory results taken from ChEMBL document CHEMBL3286139, “Synthesis of α, β-unsaturated carbonyl based compounds as acetylcholinesterase and butyrylcholinesterase inhibitors: characterization, molecular modeling, QSAR studies and effect against amyloid β-induced cytotoxicity” (Eur J Med Chem, 2014).
Activity calls are given as the source filed them. The calls are words filed in the database; no cut-off is given here.

What was measured:
[1] = system: Radical scavenging activity; experiment: Antioxidant activity assessed as DPPH free radical scavenging activity; assay type: functional
PC-12 = experiment: Neuroprotective activity against amyloid beta (1 to 42)-induced cytotoxicity in rat PC12 cells at 0.01 to 100 uM pretreated for 24 hrs followed by addition of 25 uM amyloid beta (1 to 42) by MTT assay; assay type: functional, cell-based
Outline: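 PC12 cells (RPMI-1640, 10% heat-inactivated FBS, 37°C, 5% CO2) pre-incubated with compound (0.01-100 μM) in serum-free medium for 24 h, then given 25 µM Aβ1-42. Untreated control lacked Aβ. Selegiline served as positive control. MTT 2.0 mg/ml for 4 h at 37°C, DMSO solubilization, 570/630 nm read. Mean percent viable cells versus untreated, mean ± SE, n=5.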

[2] = Cytotoxicity against rat PC12 cells at 0.01 to 100 uM after 24 hrs by MTT assay; assay type: cell-based; conditions: pc-12, 24 h
Outline: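 PC12 cells kept in RPMI-1640 with 10% heat-inactivated FBS and 1% penicillin-streptomycin at 37°C, 5% CO2. Seeded 1×10^4 cells/well, exposed to compound (0.01-100 μM) for 24 h. MTT (2.0 mg/ml) added for 4 h at 37°C, formazan dissolved in DMSO, read at 570/630 nm. Viability given as percent of control cultures.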

[3] = Neuroprotective activity against amyloid beta (1 to 42)-induced cytotoxicity in rat PC12 cells at 100 uM pretreated for 24 hrs followed by addition of 25 uM amyloid beta (1 to 42) by MTT assay; assay type: functional, PC-12
Outline: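 PC12 cells in RPMI-1640/10% heat-inactivated FBS, 37°C, 5% CO2, seeded 1×10^4 cells/well. Compound pre-incubation 24 h in serum-free medium, then 25 µM Aβ1-42 added; selegiline as positive control. MTT 2.0 mg/ml, 4 h at 37°C, formazan dissolved in DMSO, read 570/630 nm. Viability as % of untreated cells, mean ± SE, n=5.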

Row | SMILES | IC50 [1] [µM] | Activity (PC-12) | Activity [2] | Activity [3]
1 | CCOC(OCC)c1ccc(/C=C2\COC/C(=C\c3ccc(C(OCC)OCC)cc3)C2=O)cc1 | 29.3 | inactive | Non-toxic | –
2 | CCOC(OCC)c1ccc(/C=C2\CN(C)C/C(=C\c3ccc(C(OCC)OCC)cc3)C2=O)cc1 | 20.4 | Active | Non-toxic | <=87%
3 | CN(C)c1ccc(/C=C/C(=O)/C=C/c2ccc(N(C)C)cc2[N+](=O)[O-])c([N+](=O)[O-])c1 | > 50 | Active | Non-toxic | –
4 | CN(C)c1ccc(/C=C2\CCc3ccccc3C2=O)c([N+](=O)[O-])c1 | 23 | Active | Non-toxic | <=87%
5 | O=C1/C(=C\c2ccc(N3CCCC3)cc2)COC/C1=C\c1ccc(N2CCCC2)cc1 | > 50 | inactive | Non-toxic | –
6 | CN1C/C(=C/c2ccc(N(C)C)cc2[N+](=O)[O-])C(=O)/C(=C/c2ccc(N(C)C)cc2[N+](=O)[O-])C1 | 18.4 | Active | Non-toxic | <=87%
7 | O=C1/C(=C/c2ccc(N3CCCC3)cc2)CC/C1=C\c1ccc(N2CCCC2)cc1 | > 50 | inactive | Non-toxic | –
8 | CN1C/C(=C/c2ccc(N3CCCC3)cc2)C(=O)/C(=C/c2ccc(N3CCCC3)cc2)C1 | 43.3 | inactive | Non-toxic | –
9 | O=C1/C(=C\c2ccc(N3CCCC3)cc2)CNC/C1=C\c1ccc(N2CCCC2)cc1 | 26.9 | inactive | Non-toxic | –
10 | CN(C)c1ccc(/C=C2/COC/C(=C\c3ccc(N(C)C)cc3[N+](=O)[O-])C2=O)c([N+](=O)[O-])c1 | 29.2 | Active | Non-toxic | –
11 | CN(C)c1ccc(/C=C2/CNC/C(=C\c3ccc(N(C)C)cc3[N+](=O)[O-])C2=O)c([N+](=O)[O-])c1 | 25.7 | Active | Non-toxic | <=87%
12 | O=C1/C(=C\c2ccc(N3CCCC3)cc2)CN(Cc2ccccc2)C/C1=C\c1ccc(N2CCCC2)cc1 | > 50 | inactive | Non-toxic | –
13 | O=C1/C(=C/c2ccc(N3CCCC3)cc2)Cc2ccccc21 | > 50 | inactive | Non-toxic | –
14 | CN(C)c1ccc(/C=C2\Cc3ccccc3C2=O)c([N+](=O)[O-])c1 | > 50 | Active | Non-toxic | –
15 | CCOC(OCC)c1ccc(/C=C2\CCc3ccccc3C2=O)cc1 | 39.5 | inactive | Non-toxic | –
16 | O=C1/C(=C/c2ccc(N3CCCC3)cc2)CCc2ccccc21 | 29.2 | inactive | Non-toxic | –

Row | SMILES | IC50 [1] [µM] | Activity (PC-12) | Activity [2] | Activity [3]
17 | CN(C)c1ccc(/C=C2\CC/C(=C\c3ccc(N(C)C)cc3[N+](=O)[O-])C2=O)c([N+](=O)[O-])c1 | 47.8 | Active | Non-toxic | –
18 | CCOC(OCC)c1ccc(/C=C2\Cc3ccccc3C2=O)cc1 | 37.2 | inactive | Non-toxic | –
19 | O=C(/C=C/c1ccc(N2CCCC2)cc1)/C=C/c1ccc(N2CCCC2)cc1 | > 50 | inactive | Non-toxic | –
20 | CCOC(OCC)c1ccc(/C=C2\CN(Cc3ccccc3)C/C(=C\c3ccc(C(OCC)OCC)cc3)C2=O)cc1 | 28.2 | inactive | Non-toxic | –
21 | CCOC(OCC)c1ccc(/C=C2\CNC/C(=C\c3ccc(C(OCC)OCC)cc3)C2=O)cc1 | 19.3 | Active | Non-toxic | <=87%
22 | CN(C)c1ccc(/C=C/C(=O)C2CCc3ccccc3C2=O)c([N+](=O)[O-])c1 (configuration not stated) | 49.1 | Active | Non-toxic | –
23 | CN(C)c1ccc(/C=C2/CCC/C(=C\c3ccc(N(C)C)cc3[N+](=O)[O-])C2=O)c([N+](=O)[O-])c1 | 32.5 | Active | Non-toxic | –
24 | CCOC(OCC)c1ccc(/C=C/C(=O)/C=C/c2ccc(C(OCC)OCC)cc2)cc1 | > 50 | inactive | Non-toxic | –
25 | C#CCN(C)[C@H](C)Cc1ccccc1 | – | Active | – | –
26 | O=C(/C=C/c1ccc(N2CCCC2)cc1)C1CCc2ccccc2C1=O (configuration not stated) | 27.9 | inactive | Non-toxic | –
27 | O=C1O[C@H]([C@@H](O)CO)C(O)=C1O [ASCORBIC ACID] | 19.4 | – | – | –
28 | CCOC(OCC)c1ccc(/C=C2\CC/C(=C\c3ccc(C(OCC)OCC)cc3)C2=O)cc1 | – | inactive | Non-toxic | –
29 | O=C1/C(=C\c2ccc(N3CCCC3)cc2)CCC/C1=C\c1ccc(N2CCCC2)cc1 | 31.3 | inactive | Non-toxic | –
30 | CN(C)c1ccc(/C=C2/CN(Cc3ccccc3)C/C(=C\c3ccc(N(C)C)cc3[N+](=O)[O-])C2=O)c([N+](=O)[O-])c1 | > 50 | Active | Non-toxic | –
31 | CCOC(OCC)c1ccc(/C=C/C(=O)C2CCc3ccccc3C2=O)cc1 (configuration not stated) | > 50 | inactive | Non-toxic | –
32 | CCOC(OCC)c1ccc(/C=C2\CCC/C(=C\c3ccc(C(OCC)OCC)cc3)C2=O)cc1 | 20.1 | Active | Non-toxic | <=87%
